Test results reported in ChEMBL document CHEMBL1151263, “Cytotoxic phenylpropanoid glycosides from the stems of Smilax china” (2005).
Converted amounts (≈) assume the structure as drawn.

Columns and labels:
Type in all cases: functional
MCF7 = assay: Cytotoxicity against human MCF7 cells after 3 days by MTT assay; conditions: MCF7, 72 h, read-out: ED50 (the source's name)
In short: (§1)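 Cells grown in RPMI-1640 and seeded in 96-well plates for 4 h before samples were added at four concentrations. Incubation at 37 °C for 3 days, then MTT added for 5 h. Medium removed, formazan dissolved in DMSO with 10 min shaking, absorbance read at 550 nm. ED50 reported in µg/mL.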

[1] = Cytotoxicity against human Medulloblastoma cells after 3 days by MTT assay; conditions: Medulloblastoma cell, 72 h, read-out: ED50 (the source's name); in short: as §1
DLD-1 = assay: Cytotoxicity against human DLD1 cells after 3 days by MTT assay; conditions: DLD-1, 72 h, read-out: ED50 (the source's name); in short: as §1
HeLa = assay: Cytotoxicity against human HeLa cells after 3 days by MTT assay; conditions: 72 h, read-out: ED50 (the source's name); in short: as §1
KB = assay: Cytotoxicity against human KB cells after 3 days by MTT assay; conditions: 72 h, read-out: ED50 (the source's name); in short: as §1
A549 = assay: Cytotoxicity against human A549 cells after 3 days by MTT assay; conditions: A549, 72 h, read-out: ED50 (the source's name); in short: as §1

Structure (SMILES) | EC50 (MCF7) [µg/mL] | EC50 [1] [µg/mL] | EC50 (DLD-1) [µg/mL] | EC50 (HeLa) [µg/mL] | EC50 (KB) [µg/mL] | EC50 (A549) [µg/mL]
COc1cc(/C=C/C(=O)OC[C@H]2O[C@@](COC(=O)/C=C/c3ccc(O)cc3)(O[C@H]3O[C@H](CO)[C@@H](O)[C@H](O)[C@H]3O)[C@@H](OC(=O)/C=C/c3ccc(O)c(OC)c3)[C@@H]2OC(C)=O)ccc1O [SMILASIDE D] | > 20 | 11.9 (≈ 13.5 µM) | 2.7 (≈ 3.06 µM) | 7.3 (≈ 8.27 µM) | 13 (≈ 14.7 µM) | 8.4 (≈ 9.51 µM)
COc1cc(/C=C/C(=O)OC[C@H]2O[C@@](COC(=O)/C=C/c3ccc(O)cc3)(O[C@H]3O[C@H](COC(C)=O)[C@@H](O)[C@H](O)[C@H]3O)[C@@H](OC(=O)/C=C/c3ccc(O)c(OC)c3)[C@@H]2O)ccc1O [SMILASIDE E] | 13 (≈ 14.7 µM) | 12.2 (≈ 13.8 µM) | 4.5 (≈ 5.1 µM) | 5.1 (≈ 5.78 µM) | 5.5 (≈ 6.23 µM) | 12.4 (≈ 14 µM)
COc1cc(/C=C/C(=O)OC[C@H]2O[C@@](COC(=O)/C=C/c3ccc(O)cc3)(O[C@H]3O[C@H](CO)[C@@H](O)[C@H](O)[C@H]3O)[C@@H](OC(=O)/C=C/c3ccc(O)c(OC)c3)[C@@H]2O)ccc1O [SMILASIDE C] | > 20 | > 20 | > 20 | > 20 | > 20 | > 20
COc1cc(/C=C/C(=O)OC[C@H]2O[C@@](CO)(O[C@H]3O[C@H](COC(C)=O)[C@@H](OC(C)=O)[C@H](O)[C@H]3O)[C@@H](OC(=O)/C=C/c3ccc(O)c(OC)c3)[C@@H]2O)ccc1O [SMILASIDE A] | 10.8 (≈ 13.9 µM) | 11.3 (≈ 14.5 µM) | 11.6 (≈ 14.9 µM) | 8.9 (≈ 11.4 µM) | 11.2 (≈ 14.4 µM) | 7.1 (≈ 9.12 µM)
COc1cc(/C=C/C(=O)OC[C@H]2O[C@@](COC(=O)/C=C/c3ccc(O)cc3)(O[C@H]3O[C@H](COC(C)=O)[C@@H](O)[C@H](O)[C@H]3OC(C)=O)[C@@H](OC(=O)/C=C/c3ccc(O)cc3)[C@@H]2O)ccc1O [SMILASIDE F] | 13 (≈ 14.5 µM) | > 20 | 5 (≈ 5.59 µM) | 8.3 (≈ 9.28 µM) | 9 (≈ 10.1 µM) | > 20
COc1cc(/C=C/C(=O)OC[C@H]2O[C@@](CO)(O[C@H]3O[C@H](CO)[C@@H](O)[C@H](O)[C@H]3OC(C)=O)[C@@H](OC(=O)/C=C/c3ccc(O)c(OC)c3)[C@@H]2O)ccc1O [SMILASIDE B] | 10.3 (≈ 14 µM) | 9.4 (≈ 12.8 µM) | > 20 | > 20 | > 20 | 12 (≈ 16.3 µM)
COc1cccc2c1C(=O)c1c(O)c3c(c(O)c1C2=O)C[C@@](O)(C(=O)CO)C[C@@H]3O[C@H]1C[C@H](N)[C@H](O)[C@H](C)O1 [DOXORUBICIN] | 0.1 (≈ 0.184 µM) | 0.1 (≈ 0.184 µM) | 0.1 (≈ 0.184 µM) | 0.1 (≈ 0.184 µM) | 0.1 (≈ 0.184 µM) | 0.1 (≈ 0.184 µM)
